Laboratory results from ChEMBL document CHEMBL2439956, “Synthesis and biological evaluation of novel formyl-pyrazoles bearing coumarin moiety as potent antimicrobial and antioxidant agents” (2013).
Values after ≈ are worked out from the molar mass of the structure shown. Active and inactive are the calls of the source. The rule behind the calls is not given here.

Assays:
[1] = test system: Aspergillus flavus; test: Antifungal activity against Aspergillus flavus by broth dilution technique; assay type: functional
Method in brief: (§1)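 Broth dilution technique; each MIC (µg/mL) is the mean of three determinations run in triplicate against the bacterial and fungal strains.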

[2] = test system: Staphylococcus aureus; test: Antibacterial activity against Staphylococcus aureus by broth dilution technique; assay type: functional; method in brief: as §1
[3] = test system: Aspergillus niger; test: Antifungal activity against Aspergillus niger by broth dilution technique; assay type: functional; method in brief: as §1
[4] = test system: Pseudomonas aeruginosa; test: Antibacterial activity against Pseudomonas aeruginosa by broth dilution technique; assay type: functional; method in brief: as §1
[5] = test system: Streptococcus pyogenes; test: Antibacterial activity against Streptococcus pyogenes by broth dilution technique; assay type: functional; method in brief: as §1
[6] = test system: Escherichia coli; test: Antibacterial activity against Escherichia coli by broth dilution technique; assay type: functional; method in brief: as §1
[7] = test system: Cryptococcus neoformans; test: Antifungal activity against Cryptococcus neoformans by broth dilution technique; assay type: functional; method in brief: as §1
[8] = test system: Candida albicans; test: Antifungal activity against Candida albicans by broth dilution technique; assay type: functional; method in brief: as §1
[9] = test system: Radical scavenging activity; test: Antioxidant activity assessed as DPPH radical scavenging activity at 20 ug/ml relative to butylated hydroxytoluene; assay type: functional
Method in brief: (§2)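 DPPH radical scavenging assay with BHT as standard antioxidant. Samples were tested at five concentrations (10, 20, 30, 40 and 50 µg/mL) in triplicate, alongside a control at 0 µg/mL. Read-out is % radical scavenging, reported as mean ± SD.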

[10] = test system: Radical scavenging activity; test: Antioxidant activity assessed as DPPH radical scavenging activity at 30 ug/ml relative to butylated hydroxytoluene; assay type: functional; method in brief: as §2
[11] = test system: Radical scavenging activity; test: Antioxidant activity assessed as DPPH radical scavenging activity at 10 ug/ml relative to butylated hydroxytoluene; assay type: functional; method in brief: as §2
[12] = test system: Radical scavenging activity; test: Antioxidant activity assessed as DPPH radical scavenging activity at 40 ug/ml relative to butylated hydroxytoluene; assay type: functional; method in brief: as §2
[13] = test system: Radical scavenging activity; test: Antioxidant activity assessed as DPPH radical scavenging activity at 50 ug/ml relative to butylated hydroxytoluene; assay type: functional; method in brief: as §2
[14] = test system: Streptococcus pyogenes; test: Antibacterial activity against Streptococcus pyogenes at 200 ug/ml by broth dilution technique; assay type: functional, organism-based
[15] = test system: Escherichia coli; test: Antibacterial activity against Escherichia coli at 200 ug/ml by broth dilution technique; assay type: functional, organism-based
[16] = test system: Candida albicans; test: Antifungal activity against Candida albicans at 200 ug/ml by broth dilution technique; assay type: functional, organism-based
[17] = test system: Aspergillus flavus; test: Antifungal activity against Aspergillus flavus at 200 ug/ml by broth dilution technique; assay type: functional, organism-based

Row | SMILES | MIC [1] | MIC [2] | MIC [3] | MIC [4] | MIC [5] | MIC [6] | MIC [7] | MIC [8] | Activity [9] | Activity [10] | Activity [11] | Activity [12] | Activity [13] | Activity [14] | Activity [15] | Activity [16] | Activity [17]
1 | C/C(=N/Nc1ccc(Cl)cc1)c1c(O)ccc2c(C)cc(=O)oc12 | 50 µg/mL (≈ 146 µM) | 20 µg/mL (≈ 58.3 µM) | 60 µg/mL (≈ 175 µM) | 25 µg/mL (≈ 72.9 µM) | 50 µg/mL (≈ 146 µM) | 50 µg/mL (≈ 146 µM) | 25 µg/mL (≈ 72.9 µM) | 30 µg/mL (≈ 87.5 µM) |  |  |  |  |  |  |  |  | 
2 | COc1ccccc1-n1cc(C=O)c(-c2c(O)ccc3c(C)cc(=O)oc23)n1 | 25 µg/mL (≈ 66.4 µM) | 30 µg/mL (≈ 79.7 µM) | 50 µg/mL (≈ 133 µM) | 25 µg/mL (≈ 66.4 µM) | 50 µg/mL (≈ 133 µM) | 75 µg/mL (≈ 199 µM) | 25 µg/mL (≈ 66.4 µM) | 50 µg/mL (≈ 133 µM) | 12% | 13.3% | 11.1% | 15.6% | 17.4% |  |  |  | 
3 | C/C(=N/Nc1ccccc1)c1c(O)ccc2c(C)cc(=O)oc12 | 75 µg/mL (≈ 243 µM) | 40 µg/mL (≈ 130 µM) | 75 µg/mL (≈ 243 µM) | 25 µg/mL (≈ 81.1 µM) | inactive | inactive | 50 µg/mL (≈ 162 µM) | 50 µg/mL (≈ 162 µM) |  |  |  |  |  | inactive | inactive |  | 
4 | C[C@@H]1[C@H](O)[C@@H](C)/C=C/C=C/C=C/C=C/C=C/C=C/C=C/[C@H](O[C@@H]2O[C@H](C)[C@@H](O)[C@H](N)[C@@H]2O)C[C@@H]2O[C@](O)(C[C@@H](O)C[C@@H](O)[C@H](O)CC[C@@H](O)C[C@@H](O)CC(=O)O[C@H]1C)C[C@H](O)[C@H]2C(=O)O [AMPHOTERICIN B] | 50 µg/mL (≈ 54.1 µM) |  | 50 µg/mL (≈ 54.1 µM) |  |  |  | 25 µg/mL (≈ 27.1 µM) | 25 µg/mL (≈ 27.1 µM) |  |  |  |  |  |  |  |  | 
5 | Cc1cc(=O)oc2c(-c3nn(-c4ccc([N+](=O)[O-])cc4[N+](=O)[O-])cc3C=O)c(O)ccc12 | inactive | 40 µg/mL (≈ 91.7 µM) | inactive | 20 µg/mL (≈ 45.8 µM) | 75 µg/mL (≈ 172 µM) | 40 µg/mL (≈ 91.7 µM) | inactive | inactive | 41.9% | 47.1% | 34.7% | 51.1% | 56% |  |  |  | 
6 | C/C(=N/Nc1ccc([N+](=O)[O-])cc1[N+](=O)[O-])c1c(O)ccc2c(C)cc(=O)oc12 | inactive | 50 µg/mL (≈ 126 µM) | inactive | inactive | 75 µg/mL (≈ 188 µM) | inactive | inactive | inactive |  |  |  |  |  |  |  |  | 
7 | COc1ccccc1N/N=C(/C)c1c(O)ccc2c(C)cc(=O)oc12 | 40 µg/mL (≈ 118 µM) | 30 µg/mL (≈ 88.7 µM) | 50 µg/mL (≈ 148 µM) | inactive | 60 µg/mL (≈ 177 µM) | 50 µg/mL (≈ 148 µM) | 40 µg/mL (≈ 118 µM) | 30 µg/mL (≈ 88.7 µM) |  |  |  |  |  |  |  |  | 
8 | O=C(O)c1cn(C2CC2)c2cc(N3CCNCC3)c(F)cc2c1=O [CIPROFLOXACIN] |  |  |  |  | 50 µg/mL (≈ 151 µM) | 25 µg/mL (≈ 75.4 µM) |  |  |  |  |  |  |  |  |  |  | 
9 | C/C(=N/Nc1ccccc1C)c1c(O)ccc2c(C)cc(=O)oc12 |  | 40 µg/mL (≈ 124 µM) | 75 µg/mL (≈ 233 µM) | 100 µg/mL (≈ 310 µM) | 50 µg/mL (≈ 155 µM) | 75 µg/mL (≈ 233 µM) | 40 µg/mL (≈ 124 µM) |  |  |  |  |  |  |  |  | inactive | inactive
10 | Cc1cc(=O)oc2c(-c3nn(-c4ccc(Cl)cc4)cc3C=O)c(O)ccc12 | 60 µg/mL (≈ 158 µM) | 15 µg/mL (≈ 39.4 µM) | 40 µg/mL (≈ 105 µM) | 15 µg/mL (≈ 39.4 µM) | 35 µg/mL (≈ 91.9 µM) | 30 µg/mL (≈ 78.8 µM) | 15 µg/mL (≈ 39.4 µM) | 25 µg/mL (≈ 65.7 µM) | 53.3% | 58.1% | 48.9% | 63.9% | 69.3% |  |  |  | 
11 | Cc1ccccc1-n1cc(C=O)c(-c2c(O)ccc3c(C)cc(=O)oc23)n1 |  | 30 µg/mL (≈ 83.2 µM) | 60 µg/mL (≈ 166 µM) | 50 µg/mL (≈ 139 µM) | 50 µg/mL (≈ 139 µM) | 40 µg/mL (≈ 111 µM) | 30 µg/mL (≈ 83.2 µM) |  | 13.8% | 14.1% | 12.8% | 15.1% | 17.1% |  |  | inactive | inactive
12 | Cc1cc(=O)oc2c(-c3nn(-c4ccccc4)cc3C=O)c(O)ccc12 |  | inactive | 100 µg/mL (≈ 289 µM) | 50 µg/mL (≈ 144 µM) | inactive | 30 µg/mL (≈ 86.6 µM) | 50 µg/mL (≈ 144 µM) |  | 42.1% | 46.4% | 39.4% | 50.1% | 57.8% |  |  | inactive | inactive
